High-throughput results as filed in PubChem BioAssay.
This is a sample that favours compounds with a hit; in the whole collection about 3.5% have one here.
STAT3 activator: activators of IL-6 induced STAT3 signaling; U3A cells, IL-6 STAT3-luciferase reporter, luminescence; 100% = signal with IL-6 EC80 alone; activation (% of control), % at 5.6 µM; hit rate 0.91% among 190,000; AID 871;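 active = activation above the screen-wide mean of compound activation plus 3 SD, cut at about 130% in these data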;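 note: 0% = background luminescence of wells with medium and substrate only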
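Material: human U3A cells carrying STAT3-luciferase construct. Measured by: reporter luminescence signal. Timing: compound 1 h, then IL-6 6 h at 37 °C.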
FXIIa inh 1536: blocks human coagulation factor XIIa protease activity; P00748; purified FXIIa, Boc-QGR-AMC fluorogenic substrate, 2 h; inhibition, % at 5 µM; hit rate 0.3% among 220,000; in the data active = inhibition above about 40%;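 note: 0% = enzyme with no compound and 100% = blank without enzyme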
AHR activator: activators of human aryl hydrocarbon receptor; P35869; AHR-responsive luciferase reporter cells, luminescence; activation, % at 5 µM; hit rate 2.5% among 320,000; in the data active = activation above about 47%;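 note: 0% = vehicle wells and 100% = reference agonist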
Target sequence (P35869 whole entry, looked up): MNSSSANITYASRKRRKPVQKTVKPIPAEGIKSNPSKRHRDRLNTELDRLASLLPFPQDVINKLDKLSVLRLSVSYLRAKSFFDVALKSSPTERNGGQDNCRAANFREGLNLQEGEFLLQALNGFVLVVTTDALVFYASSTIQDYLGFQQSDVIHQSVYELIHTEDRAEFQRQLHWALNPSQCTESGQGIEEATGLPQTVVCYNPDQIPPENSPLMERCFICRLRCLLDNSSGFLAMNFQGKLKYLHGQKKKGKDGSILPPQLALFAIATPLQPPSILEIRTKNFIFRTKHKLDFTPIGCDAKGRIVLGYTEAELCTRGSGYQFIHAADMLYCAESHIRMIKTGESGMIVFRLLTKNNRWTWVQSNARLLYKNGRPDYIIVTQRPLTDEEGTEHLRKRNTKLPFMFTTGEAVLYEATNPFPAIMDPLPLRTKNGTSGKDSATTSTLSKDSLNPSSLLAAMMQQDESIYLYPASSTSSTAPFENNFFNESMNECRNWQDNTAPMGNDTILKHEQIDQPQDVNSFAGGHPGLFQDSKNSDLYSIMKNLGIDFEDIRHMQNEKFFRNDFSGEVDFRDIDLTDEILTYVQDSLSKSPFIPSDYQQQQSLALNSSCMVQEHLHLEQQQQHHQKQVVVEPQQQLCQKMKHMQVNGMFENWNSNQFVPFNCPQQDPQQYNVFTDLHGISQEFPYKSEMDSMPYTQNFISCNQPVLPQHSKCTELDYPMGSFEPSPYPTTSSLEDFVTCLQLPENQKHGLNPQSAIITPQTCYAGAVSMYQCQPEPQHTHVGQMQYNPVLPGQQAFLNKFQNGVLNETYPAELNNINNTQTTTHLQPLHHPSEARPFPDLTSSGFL
FXIa inh 1536: blocks human coagulation factor XIa protease activity | purified FXIa, Boc-Glu-Ala-Arg-AMC fluorogenic substrate | P03951 | AID 798 | hit rate 0.14% among 220,000 | inhibition, % at 5 µM;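 active = inhibition of at least 40%; inactive = inhibition below 40%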;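 note: fluorescence of freed AMC excited at 355 nm; 0% = enzyme without compound and 100% = no enzyme blank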
hK5 inh: inhibitors of human kallikrein 5 | Q9Y337 | recombinant hK5, fluorogenic AMC substrate cleavage | inhibition, % at 5 µM | hit rate 0.59% among 210,000 | AID 873;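 active = inhibition of 40% or more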;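 note: 0% = enzyme controls without compound and 100% = no-enzyme blanks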
thrombin 1536: blocks human thrombin protease activity; P00734; hit rate 0.26% among 220,000; AID 1046; inhibition, % at 5 µM; alpha-thrombin, Boc-VPR-AMC fluorogenic substrate cleavage;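 active = inhibition at or above 40%; inactive = inhibition below 40%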;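 note: 0% = enzyme with no compound and 100% = wells without enzyme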
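System – human alpha-thrombin · Medium – pH 7.5 Tris (50 mM) with NaCl 150 mM, Tween 20 0.05% · Compound – single-point dosing at 5 µM, 0.2% DMSO · Incubation – enzyme reaction carried out at room temperature · Technique – fluorescence of released AMC, ex 355 nm, em 460 nm · Read-out basis – % inhibition of thrombin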
An asterisk follows results filed as active; . = no result given.

SMILES | STAT3 activator | FXIIa inh 1536 | AHR activator | FXIa inh 1536 | hK5 inh | thrombin 1536
O=C(O)c1ccccc1N/N=C\c1ccnc2ccccc12 | 104 | -5 | 65* | -7 | 10 | -4
O=C1N=C(N2CCOCC2)S/C1=C\c1cccnc1 | 100 | 3 | 5 | -4 | -8 | -1
CCOC(=O)CSc1ncnc2c1cnn2-c1ccc(C)cc1 | 83 | 13 | -3 | 2 | 6 | -3
CCOc1ccc(NC(=S)N(Cc2ccc(Cl)cc2)Cc2ccco2)cc1 | 101 | 13 | 6 | 2 | -12 | 1
CN(c1ccccc1C(=O)N1CCN(c2ccccc2)CC1)S(C)(=O)=O | 108 | 7 | 1 | 5 | 9 | -1
Cn1c(/C=C/c2ccccc2)nc2ccccc2c1=O | . | . | 24 | . | . | .
c1ccc2c(c1)[nH]c1c(N3CCC4(CC3)OCCO4)ncnc12 | 128 | -12 | 66* | -13 | -10 | -1
CN1c2ccccc2Sc2cc(N)ccc21 | . | . | 62* | . | . | .
O=[N+]([O-])c1ccc(-c2ccc(/C=N/Nc3nc(NCc4ccccc4)nc(N4CCOCC4)n3)o2)cc1 | 97 | 9 | 4 | 20 | 0 | -16
CCn1c2ccccc2c2cc(NC(=O)CC(C)=O)ccc21 | 102 | 6 | 57* | -1 | -2 | -8
OCCO | . | . | 0 | . | . | .
Cc1ccc(Nc2nc(N/N=C/c3c[nH]c4ccccc34)nc(N3CCOCC3)n2)cc1 | 95 | -1 | 51* | 1 | -7 | -7
CCCC(=O)Nc1ccc2c(c1)c1ccccc1n2CC | 94 | 7 | 69* | 4 | -7 | 2
CCn1c2ccccc2c2cc(NS(=O)(=O)c3ccccc3C)ccc21 | 102 | 18 | 73* | 12 | 5 | 4
Cc1onc(-c2c(F)cccc2Cl)c1-c1nnc(-c2ccc(C(F)(F)F)cc2)o1 | . | 57* | 4 | 33 | 33 | 18
Cc1nc(Nc2ccc3c(c2)OCO3)c2oc3ccccc3c2n1 | 97 | 23 | 65* | 12 | -9 | 5
CC(=O)N1CCC(C(=O)N2CCN(S(=O)(=O)c3ccc(F)cc3)CC2)CC1 | . | . | 1 | . | . | .
Cc1cc(C(=O)N/N=C/c2ccc(-c3cccc(Cl)c3Cl)o2)n[nH]1 | 81 | 13 | 8 | 7 | -16 | 2
CN(C)c1ccc(C(=O)NN2C(=O)c3ccccc3C2=O)cc1 | 102 | 99* | 4 | 0 | -4 | -1
Cc1cccc2[nH]c3c(=O)n(CCN4CCNCC4)cnc3c12 | 117 | 13 | 44 | 2 | -9 | -2
Cc1ccc2[nH]c(C(=O)N3CCN(C(c4ccccc4)c4ccccc4)CC3)cc2c1 | . | . | 1 | . | . | .
Cc1ccc(Nc2nc(C)nc3c2oc2ccccc23)cc1 | . | 2 | 61* | -3 | -2 | -14
COc1cc(OC)cc(-n2nnnc2SCC(=O)Nc2ccc(C(C)=O)cc2)c1 | 102 | 9 | 0 | 0 | 19 | 89*
CN(C)S(=O)(=O)c1cccc(NC(=O)COC(=O)CNC(=O)c2ccccc2F)c1 | . | 2 | 1 | -3 | -2 | -6
Cc1sc2nc(-c3ccccn3)[nH]c(=O)c2c1-c1ccccc1 | 89 | 5 | 25 | -3 | -12 | -14
SMILES | STAT3 activator | FXIIa inh 1536 | AHR activator | FXIa inh 1536 | hK5 inh | thrombin 1536
Cc1cc(NCCCn2ccnc2)n2ncc(-c3ccc(Cl)cc3)c2n1 | 152* | -9 | 126* | -11 | -73 | -5
CCOc1ccccc1C1NC(=O)CCC1[N+](=O)[O-] (stereo unspecified) | . | . | -1 | . | . | .
O=C(c1ccc(Cl)cc1)C1CCCN(Cc2cccn2-c2cccnc2)C1 (stereo unspecified) | 99 | 8 | 20 | 2 | 4 | 14
COc1ccccc1-c1nnc(SCC(=O)Nc2ccc(Cl)cc2Cl)o1 | 111 | 10 | 57* | 3 | 12 | 2
CSc1nc2ccc(NC(=O)c3ccccn3)cc2s1 | . | . | 12 | . | . | .
CCOc1ncccc1C(=O)N(CC)CC(=O)NCc1ccc(Cl)cc1 | . | . | 1 | . | . | .
COc1ccc(-c2nc(NC(=O)Cn3c(=O)oc4ccccc43)sc2C)cc1 | 122 | -10 | 70* | -2 | -7 | -5
CCOC(=O)c1ccc(NC(=O)Nc2cccc(C)n2)cc1 | 92 | 20 | -4 | 45* | 11 | 15
CN(C)S(=O)(=O)c1cccc(C(=O)OCC(=O)Nc2ccc3c(c2)OCCO3)c1 | . | . | 0 | . | . | .
O=C(COC(=O)CCc1nc2ccccc2c(=O)[nH]1)Nc1ccc(Cl)cn1 | . | 40 | 42 | 105* | 43* | 16
COc1ccc(/C=C/C(=O)Nc2cc(=O)n(C)c(=O)n2C)cc1 | 80 | 25 | 47* | 23 | -13 | 0
COc1ccccc1NC(=O)c1cc(Cl)ccc1NC(=O)c1ccco1 | 100 | 10 | 63* | 8 | 0 | -9
Cc1cc(C)nc(N/N=C/C2=C(O)CC(c3ccccc3)CC2=O)n1 (stereo unspecified) | . | 10 | 8 | -1 | -35 | 7
Cc1onc(-c2ccccc2Cl)c1C(=O)OCC(=O)N1CCCc2ccccc21 | 111 | 9 | 3 | -12 | -6 | 3
Cc1ccc(C)c(N2C(=O)C3C4C=CC(CC4)C3C2=O)c1 (stereo unspecified) | . | . | -2 | . | . | .
O=C(O)c1ccc(-c2nc3ccccc3s2)o1 | . | 6 | 4 | -1 | -2 | -1
COc1ccc(N=NC2=C(O)CC(C)(C)CC2=O)cc1 | 91 | -11 | -1 | 0 | 5 | -8
Cc1cc2cc(CNC(=S)NC3CCCCC3)ccc2[nH]1 | 99 | 11 | 7 | -2 | 5 | -5
CNC(=O)c1nc(C)c(C2(C)CC(c3cccc([N+](=O)[O-])c3)=NO2)s1 (stereo unspecified) | . | 8 | 3 | 0 | 0 | -2
COc1ccc2nc(NC(=O)C3CCCN(S(=O)(=O)c4cccs4)C3)sc2c1 (stereo unspecified) | 96 | -13 | 71* | -4 | -19 | -11
O=S(=O)(Nc1c(O)ccc2ccccc12)c1ccc(F)cc1 | . | . | 55* | . | . | .
COc1c(C)cc(S(=O)(=O)NCc2ccco2)c(C)c1C | . | . | -6 | . | . | .
O=C(Nc1ccccc1)c1cc(N2CCOCC2)nc2ccccc12 | 114 | 0 | 58* | -9 | -9 | -6
COc1ccccc1N=Nc1[nH]c2ccc(C)cc2c1O | 112 | 7 | 60* | 5 | -17 | -9
O=C(O)CSc1cc(NS(=O)(=O)c2ccc(Br)cc2)c2ccccc2c1O | . | . | 49* | . | . | .
SMILES | STAT3 activator | FXIIa inh 1536 | AHR activator | FXIa inh 1536 | hK5 inh | thrombin 1536
Cc1cc(C)nc(Nc2ccccc2Br)n1 | 97 | 20 | 4 | 20 | 59* | 45*
Cc1c(C(=O)NCCCn2ccnc2)oc2ccccc12 | 117 | 8 | 59* | -2 | 0 | 3
Cc1ccc(-c2ccc(/C=C3\SC(N4CCOCC4)=NC3=O)o2)cc1 | 100 | 9 | 54* | -1 | -4 | -6
O=C(Nc1nccc(-c2cccs2)n1)c1cccs1 | 119 | 8 | 48* | 2 | -2 | 7
O=C(NNC(=O)c1ccccc1-n1cccc1)c1cncc(Br)c1 | . | . | 7 | . | . | .
COc1ccc(-c2cn3cccnc3n2)cc1NC(=O)C(C)C | . | . | 49* | . | . | .
